Screens deposited in PubChem by several laboratories.
CXCR6 inh: CXCR6 receptor inhibitors, primary screen, cell-based, beta-arrestin, luminescence, CHO-K1 PathHunter, 1536-well; C-X-C chemokine receptor type 6 (Homo sapiens), O00574; inhibition, % at 20 µM; 360,000 tested, 0.36% active; in the data active = inhibition above about 34%, passing the limit was not always enough;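 note: antagonist mode with CXCL16 agonist at 10 nM final; 0% = 10 nM CXCL16 with DMSO and 100% = unstimulated wells without agonist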
Target sequence (O00574 whole entry, looked up): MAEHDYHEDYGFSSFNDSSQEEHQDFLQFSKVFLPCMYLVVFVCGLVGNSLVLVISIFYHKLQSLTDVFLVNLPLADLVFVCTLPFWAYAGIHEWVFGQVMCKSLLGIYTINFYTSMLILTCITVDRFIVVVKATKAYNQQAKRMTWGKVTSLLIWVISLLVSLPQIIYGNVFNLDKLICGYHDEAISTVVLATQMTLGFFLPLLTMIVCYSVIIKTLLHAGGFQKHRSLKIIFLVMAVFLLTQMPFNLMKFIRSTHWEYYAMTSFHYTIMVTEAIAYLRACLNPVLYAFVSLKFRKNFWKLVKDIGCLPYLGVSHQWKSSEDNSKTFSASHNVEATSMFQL
CCR6 antag: CCR6 receptor antagonists, primary screen, cell-based, CHO-K1, luminescence, beta-arrestin, uHTS; C-C chemokine receptor type 6 (Homo sapiens), P51684; inhibition, % at 20 µM; CHO-K1 CCR6 PathHunter beta-arrestin, CCL20-stimulated; 340,000 tested, 0.49% active;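 active = compounds whose inhibition of the agonist-driven luminescence signal at 20 µM reaches about 50%, limit read from the data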;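 note: cells stimulated with CCL20 at 14 nM final; plate controls were DMSO with CCL20 for no effect and DMSO without agonist for full effect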
APJ antag: antagonists of human apelin receptor APJ, primary screen, CHO-K1 cells, beta-arrestin complementation, luminescence; P35414; 330,000 tested, 0.32% active; inhibition, % at 20 µM;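 active = inhibition above about 40% at 20 µM, limit read from the data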;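 note: cells challenged with 10 nM apelin-13 agonist together with compound; plate controls were apelin-13 plus DMSO wells for no effect and DMSO wells lacking apelin-13 for full effect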
EBI2 antag: EBI2 receptor antagonists, beta-arrestin recruitment, primary screen, cell-based, luminescence, 7a,25-OHC stimulation, uHTS; 7a,25-OHC stimulated; inhibition, % at 5 µM; 360,000 tested, 0.81% active; AID 651636, 2012; in the data active = inhibition above about 38%;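 note: enzyme fragment complementation signal reports receptor beta-arrestin coupling in cells; 0% = agonist plus DMSO wells and 100% = wells without agonist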
Target sequence (P32249 whole entry, looked up, the tested form may be a part): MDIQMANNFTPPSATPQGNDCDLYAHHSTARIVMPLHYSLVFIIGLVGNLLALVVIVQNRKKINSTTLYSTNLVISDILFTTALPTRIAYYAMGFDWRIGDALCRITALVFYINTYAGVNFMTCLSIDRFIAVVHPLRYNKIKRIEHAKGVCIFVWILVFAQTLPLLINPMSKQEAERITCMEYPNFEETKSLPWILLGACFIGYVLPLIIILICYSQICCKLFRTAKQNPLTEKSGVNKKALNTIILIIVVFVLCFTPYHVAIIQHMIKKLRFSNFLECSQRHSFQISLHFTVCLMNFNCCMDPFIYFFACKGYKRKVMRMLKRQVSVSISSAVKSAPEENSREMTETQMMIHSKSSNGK
m5-HT2A agonist: mouse Htr2a agonists via beta-arrestin recruitment, primary screen, cell-based, luminescence. 5-hydroxytryptamine receptor 2A (Mus musculus), P35363. CHO-K1 mHTR2A beta-arrestin complementation; percent of 30 µM serotonin response. activation, % at 7.6 µM. 360,000 tested, 0.66% active;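 active = activation above a run cutoff, the mean activation of all tested compounds plus 3 SD, cut at about 14% in these data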;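 note: 0% = plate median of compound wells and 100% = 30 µM serotonin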
APJ ag: agonists of human apelin receptor APJ, primary screen, CHO-K1 cells, PathHunter beta-arrestin, luminescence. 0% DMSO wells, 100% apelin. activation, % at 20 µM. 330,000 tested, 0.11% active. P35414;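 active = activation more than six SD over the plate average, tested at 20 µM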;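 note: 0% = DMSO alone and 100% = apelin-13 at 10 nM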
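Material: CHO-K1 APJ beta-arrestin complementation cell line; Input: cell density 1000 per well; Incubation: compound stimulation 90 min at 25 °C, detection 60 min; Signal: luminescence from split beta-galactosidase complementation, Galacton Star/Emerald II substrate; Controls: DMSO-only wells as negative, 10 nM Apelin-13 as positive control.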
EBI2 conf: EBI2 antagonist hit retest, beta-arrestin, confirmation, cell-based, single concentration, luminescence, 7a,25-OHC stimulation | shares compounds with EBI2 antag | 7a,25-OHC antagonism | inhibition, % at 5 µM | 2,400 tested, 29% active;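 active = inhibition of at least 50%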
EBI2 ag: EBI2 agonist activity of antagonist hits, confirmation, counter-screen for EBI2 antagonist project, cell-based, single concentration, agonist mode, luminescence | shares compounds with EBI2 antag | EBI2-expressing cells, 60 min; 0% vehicle, 100% 7α,25-dihydroxycholesterol control | activation, % at 5 µM | 2,400 tested, under 10 active;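 active = activation of at least 50%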
bGal counter: E. coli beta-galactosidase enzyme inhibition, confirmation, counter-screen for EBI2 antagonist project, biochemical, luminescence, single concentration; shares compounds with EBI2 antag; purified beta-galactosidase, luminescent Galacton Star, 15 min; inhibition, % at 5 µM; 2,400 tested, 1% active; AID 652176, 2013;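 active = replicate-average signal at least 3 plate SD below neutral wells, shown as high inhibition, flagging enzyme-inhibiting false positives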;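 note: 0% = DMSO wells with enzyme and 100% = wells lacking enzyme; higher means stronger loss of beta-gal luminescence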
The depositor's hits bear a star; . = not tested or not shown. Most compounds without a hit are left out; they make up all but 2.1% or so of the library.

SMILES	CXCR6 inh	CCR6 antag	APJ antag	EBI2 antag	m5-HT2A agonist	APJ ag	EBI2 conf	EBI2 ag	bGal counter
Nn1c(SCC(=O)NNC(=O)c2ccccc2)nnc1-c1ccccc1F	-12.6	-9.3	6.1	12.5	-4.1	-5.2	.	.	.
O=C(O)C(=Cc1ccnc2ccccc12)C(=O)O	-5.9	.	.	-7.4	-0.8	.	.	.	.
O=C(COc1ccc(Br)cc1)N1CCC(c2ccccc2)C1 (configuration not stated)	5.7	9.4	7.8	87.2*	-2.3	-5.4	84.2*	-1.3	5.3
COC(=O)c1ccc2[nH]c3c(c2c1)CC(C)CC3 (configuration not stated)	-9.1	-15.3	13.8	49.8*	-0.8	2.3	44.0	-0.8	-12.0
Clc1ccc(-c2csc3ncnc(N4CCc5ccccc5C4)c23)cc1	-1.6	0.9	11.0	44.4*	6.1	-3.5	24.4	-1.6	-8.8
COc1ccc(/C=N/n2cnn(Cc3ccccc3Cl)c2=S)cc1	9.9	14.6	-11.2	48.9*	-1.1	0.0	45.4	-0.9	-10.8
COC(=O)c1ccc(N=c2sc(C(=O)OC)cc(=O)n2C)cc1	2.7	21.3	.	66.5*	5.5	.	78.5*	-1.0	-16.1
CCc1nc2c(OC)cccn2c1N(C)C(=O)c1ccccc1F	-5.4	.	.	-1.2	1.7	.	.	.	.
CN(C)S(=O)(=O)c1ccc2c(c1)C(=O)c1cc(S(=O)(=O)N(C)C)ccc1CC2	1.8	14.4	-5.0	12.3	-3.5	1.3	.	.	.
Cc1cccc(OCCNc2cc(N3CCOCC3)ccc2[N+](=O)[O-])c1	8.0	21.8	1.1	64.4*	0.1	-0.2	47.7	0.8	9.1
Cc1ccc(OCC(=O)N2CCC3(CC2)CC(=O)c2ccccc2O3)cc1	3.7	-2.8	3.5	86.3*	-4.2	-0.1	59.8*	1.2	5.5
COc1cc2c(cc1OC)C(CNC(=O)C=Cc1cc(OC)c(OC)c(OC)c1)C2 (configuration not stated)	-3.3	.	.	50.0*	-0.8	.	31.5	0.6	3.5
COC(=O)c1ccc(CSc2nnc(-c3ccncc3)o2)cc1	-2.3	11.6	-11.1	-11.3	-5.1	-2.0	.	.	.
Cc1ccccc1CNC(=O)Nc1cccs1	-3.2	3.9	-6.9	3.2	-0.6	0.3	.	.	.
COc1cccc(OCC(=O)N2CCC3(CC2)CC(=O)c2ccccc2O3)c1	4.9	12.1	3.5	36.0	1.8	-6.8	.	.	.
O=C(/C=C/c1ccc(OCCCF)cc1)N1CCN(Cc2ccccc2)CC1	-6.3	8.6	-2.0	87.9*	3.0	-2.4	50.5*	-0.9	-10.8
COc1ccc(-c2c(C#N)c(N)nc3sc(C(=O)c4ccccc4)c(N)c23)cc1	5.1	21.8	.	48.8*	-1.1	.	42.5	-1.4	-7.6
O=C(Nc1cc(C(F)(F)F)ccc1N1CCOCC1)c1ccc2ccccc2n1	0.8	6.3	20.5	44.3*	-3.1	-3.4	31.3	1.4	9.8
Cc1ccc(NC(=O)CC2=NC(=O)C(CC(=O)Nc3ccccc3C)S2)cc1 (configuration not stated)	1.6	2.5	-3.8	-0.6	0.5	-1.1	.	.	.
CSCCC(NC(=O)c1ccco1)C(=O)OCc1cc([N+](=O)[O-])cc2c1OCOC2 (configuration not stated)	-19.2	2.8	11.6	2.8	-2.6	-2.8	.	.	.
Cc1ccc(Nc2nc(COC(=O)C3CC3)cs2)cc1	-3.4	1.7	6.5	2.8	2.6	-1.9	.	.	.
CN1CCN(C(=O)c2cc3ccccc3oc2=O)CC1	-0.4	-7.8	-1.3	-13.5	5.7	-4.5	.	.	.
O=C(c1cc2cc(Cl)ccc2[nH]1)N1CCN(c2ccccn2)CC1	-5.8	-7.1	11.5	80.1*	-1.8	-1.7	67.0*	-2.2	-8.4
CCCCN(CCCC)c1ccc(C(=O)c2ccccc2C(=O)O)c(O)c1	4.8	11.7	11.0	9.5	0.8	-3.2	.	.	.
O=C(c1ccc2ccccc2c1)N1CCN(c2ccccc2)CC1	2.2	9.6	15.0	82.8*	-5.3	-3.0	67.9*	-0.5	-9.8
SMILES	CXCR6 inh	CCR6 antag	APJ antag	EBI2 antag	m5-HT2A agonist	APJ ag	EBI2 conf	EBI2 ag	bGal counter
COc1ccc(CCC(=O)N2CCN(S(=O)(=O)c3ccc(C)cc3)CC2)cc1	-3.1	8.3	8.9	49.4*	11.5	-3.2	21.2	0.5	3.9
COc1cc(/C=C(\C#N)C(=O)c2c(C)[nH]c3ccccc23)cc(OC)c1OC	-4.6	10.8	6.0	44.8*	2.1	1.0	35.1	2.8	6.7
COc1ccc(-c2cc3nc(-c4ccccc4)cc(N4CCN(C(C)=O)CC4)n3n2)cc1	-0.1	.	.	45.6*	0.8	.	48.0	0.9	3.1
FC(F)C(F)(F)Oc1cccc(Nc2nccn3c(-c4cccc5cccnc45)cnc23)c1	-5.0	.	.	47.4*	-4.2	.	35.2	2.2	3.5
COc1ccc(N(C)C(=O)c2cc3c(s2)-c2ccccc2OC3)c(OC)c1	5.2	23.1	21.0	3.8	-1.3	-3.4	.	.	.
COc1ccc(OCCN2CCC(C(=O)NC(c3ccccc3)c3ccc4ccccc4n3)CC2)cc1 (configuration not stated)	15.1	.	.	49.4*	-5.6	.	14.0	-1.2	-12.9
CCOC(=O)/C=C/C(=O)Nc1cc(S(=O)(=O)Nc2ccc(OC)cc2)ccc1N1CCOCC1	-2.2	10.4	-51.5	75.0*	-1.1	8.1	71.8*	0.8	11.3
COc1ccc(S(=O)(=O)N2CCN(C(=O)COc3ccc(C)c(C)c3)CC2)cc1OC	5.6	2.7	-7.4	77.3*	-2.3	3.2	31.5	-2.0	-12.3
CCS(=O)(=O)N1CCC(C(=O)NCc2ccc(OC)cc2)CC1	-3.5	7.2	3.7	-5.2	2.0	-1.2	.	.	.
COc1ccc([C@H]2CC(=O)C=C(c3ccc(Cl)c(Cl)c3)C2)cc1	2.4	17.3	5.4	79.8*	1.5	-0.4	57.4*	0.0	7.5
